# Results taken from publication PMC3783524 (ACS chemical biology, 2013).
# Where “and” joins values, the source holds several entries; their conditions need not be identical. Equal entries are not always repeated.
# Experiments:
# Solubility = assay type: physicochemical; settings: result in words
# DnaK-GrpE [1] = molecular target: T1, DnaK-GrpE (Escherichia coli, UniProt P0A6Y8); experiment: GrpE-stimulated ATPase activity of DnaK; assay type: biochemical; settings: for Inhibition of the DnaK-GrpE combination (ATPase): result in words
# T1 sequence (P09372 whole entry): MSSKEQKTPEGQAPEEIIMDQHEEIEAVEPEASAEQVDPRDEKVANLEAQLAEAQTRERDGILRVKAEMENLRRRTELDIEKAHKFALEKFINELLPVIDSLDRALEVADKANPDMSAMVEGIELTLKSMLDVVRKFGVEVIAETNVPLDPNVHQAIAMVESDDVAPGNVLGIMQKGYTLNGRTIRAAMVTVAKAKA
# T1 sequence (P0A6Y8 whole entry): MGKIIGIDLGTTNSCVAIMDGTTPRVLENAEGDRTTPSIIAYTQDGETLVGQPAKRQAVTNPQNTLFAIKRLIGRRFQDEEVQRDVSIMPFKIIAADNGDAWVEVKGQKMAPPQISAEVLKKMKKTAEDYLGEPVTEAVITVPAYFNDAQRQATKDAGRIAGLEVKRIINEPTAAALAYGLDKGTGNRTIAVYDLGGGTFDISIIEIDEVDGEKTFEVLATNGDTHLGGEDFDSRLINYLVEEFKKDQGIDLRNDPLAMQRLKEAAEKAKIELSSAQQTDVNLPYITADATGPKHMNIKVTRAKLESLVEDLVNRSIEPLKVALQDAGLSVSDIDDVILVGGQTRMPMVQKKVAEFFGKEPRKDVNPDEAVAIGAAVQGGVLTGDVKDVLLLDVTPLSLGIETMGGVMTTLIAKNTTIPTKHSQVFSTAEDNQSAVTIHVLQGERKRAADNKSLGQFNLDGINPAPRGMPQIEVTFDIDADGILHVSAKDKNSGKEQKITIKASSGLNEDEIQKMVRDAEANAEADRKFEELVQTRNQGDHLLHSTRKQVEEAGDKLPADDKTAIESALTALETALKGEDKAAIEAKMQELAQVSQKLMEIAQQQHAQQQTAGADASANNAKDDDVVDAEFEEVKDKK
# In short: (§1)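 Purified E. coli DnaK, DnaJ and GrpE (His-tagged, tag removed by TEV) and the synthetic NRLLLTG peptide. DnaK at 0.6 μM unless noted, with co-chaperone at stated levels, in 100 mM Tris-HCl, 20 mM KCl, 6 mM MgCl2, pH 7.4. Test compound added from DMSO stock. Phosphate release read by malachite green adaptation (absorbance 620 nm). Michaelis-Menten fit. Triplicates, three independent experiments.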
# DnaK M89A = DnaK M89A (Escherichia coli, UniProt P0A6Y8, M89A); experiment: GrpE-stimulation of DnaK mutant M89A, ATPase assay; assay type: biochemical; settings: result in words
# Sequence of DnaK M89A (P09372 whole entry): as the sequence (P09372 whole entry) above
# Sequence of DnaK M89A (P0A6Y8 whole entry M89A): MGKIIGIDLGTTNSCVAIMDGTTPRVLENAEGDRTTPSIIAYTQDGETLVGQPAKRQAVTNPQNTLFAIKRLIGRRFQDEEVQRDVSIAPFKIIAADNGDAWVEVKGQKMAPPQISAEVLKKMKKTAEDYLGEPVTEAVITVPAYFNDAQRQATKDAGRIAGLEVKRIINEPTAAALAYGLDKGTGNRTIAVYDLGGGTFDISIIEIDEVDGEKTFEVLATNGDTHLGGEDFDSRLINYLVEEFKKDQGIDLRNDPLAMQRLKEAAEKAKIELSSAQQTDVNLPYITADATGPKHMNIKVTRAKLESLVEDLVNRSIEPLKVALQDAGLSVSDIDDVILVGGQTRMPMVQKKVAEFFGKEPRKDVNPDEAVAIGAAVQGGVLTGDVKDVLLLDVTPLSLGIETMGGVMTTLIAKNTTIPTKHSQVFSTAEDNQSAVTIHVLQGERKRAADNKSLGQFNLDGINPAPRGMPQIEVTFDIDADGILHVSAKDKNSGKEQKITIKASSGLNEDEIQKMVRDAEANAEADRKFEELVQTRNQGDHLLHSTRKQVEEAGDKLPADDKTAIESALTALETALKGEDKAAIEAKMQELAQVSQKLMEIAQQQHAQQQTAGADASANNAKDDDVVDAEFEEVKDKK
# DnaK [2] = molecular target: T2, DnaK (Escherichia coli, UniProt P0A6Y8); experiment: Fluorescence polarization, binding of FAM-ATP to DnaK; settings: for Competition with FAM-ATP for binding to DnaK: FP assay, result in words
# T2 sequence (P0A6Y8 whole entry): as the sequence (P0A6Y8 whole entry) above
# DnaK-peptide = DnaK-peptide (Escherichia coli, UniProt P0A6Y8); experiment: Peptide substrate; assay type: biochemical; settings: NRLLLTG peptide; result in words
# Sequence of DnaK-peptide (P0A6Y8 whole entry): as above
# In short: as §1
# DnaK-GrpE [3] = molecular target: T1, DnaK-GrpE; experiment: Fluorescence-quenching assay, physical interaction between DnaK and GrpE; assay type: binding; settings: result in words
# GrpE = GrpE (Escherichia coli, UniProt P09372); experiment: Isothermal calorimetry, binding to GrpE
# Sequence of GrpE (P09372 whole entry): as the sequence (P09372 whole entry) above
# DnaJ = DnaJ (Escherichia coli, UniProt P08622); experiment: Isothermal calorimetry, binding to DnaJ
# Sequence of DnaJ (P08622 whole entry): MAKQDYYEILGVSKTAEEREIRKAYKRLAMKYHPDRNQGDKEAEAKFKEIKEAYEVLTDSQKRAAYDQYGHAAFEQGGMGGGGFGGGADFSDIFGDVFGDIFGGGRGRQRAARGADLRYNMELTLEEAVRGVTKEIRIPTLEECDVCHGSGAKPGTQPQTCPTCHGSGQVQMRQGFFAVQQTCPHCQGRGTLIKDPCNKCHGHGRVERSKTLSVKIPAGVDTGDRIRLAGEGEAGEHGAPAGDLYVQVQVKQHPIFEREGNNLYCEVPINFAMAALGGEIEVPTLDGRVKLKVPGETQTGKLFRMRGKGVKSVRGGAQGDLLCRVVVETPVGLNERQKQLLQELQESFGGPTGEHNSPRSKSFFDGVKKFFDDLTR
# DnaK-DnaJ [4] = molecular target: T3, DnaK-DnaJ (Escherichia coli, UniProt P0A6Y8); experiment: DnaJ-stimulated ATPase activity of DnaK; assay type: biochemical; settings: result in words
# T3 sequence (P0A6Y8 whole entry): as the sequence (P0A6Y8 whole entry) above
# In short: as §1
# DnaK D233A = DnaK D233A (Escherichia coli, UniProt P0A6Y8, D233A); experiment: GrpE-stimulation of DnaK control mutant D233A, ATPase assay; assay type: biochemical; settings: identical to wild type
# Sequence of DnaK D233A (P0A6Y8 whole entry D233A): as the sequence (P0A6Y8 whole entry M89A) above, with A89M, D233A counted along it
# Sequence of DnaK D233A (P09372 whole entry, further chain): as the sequence (P09372 whole entry) above
# DnaK [5] = molecular target: T2, DnaK; experiment: Intrinsic ATPase activity of DnaK alone; assay type: biochemical; settings: result in words
# In short: as §1
# DnaK R56A = DnaK R56A (Escherichia coli, UniProt P0A6Y8, R56A); experiment: GrpE-stimulation of DnaK mutant R56A, ATPase assay; assay type: biochemical; settings: result in words
# Sequence of DnaK R56A (P0A6Y8 whole entry R56A): as the sequence (P0A6Y8 whole entry M89A) above, with R56A, A89M counted along it
# Sequence of DnaK R56A (P09372 whole entry, further chain): as the sequence (P09372 whole entry) above
# DnaK [6] = molecular target: T2, DnaK; experiment: Fluorescence polarization, binding of FITC-HLA peptide to DnaK; settings: FP assay; result in words
# DnaK [7] = molecular target: T2, DnaK; experiment: Intrinsic tryptophan fluorescence of DnaK; assay type: binding
# In short: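 DnaK (5 μM) held in 25 mM HEPES, 10 mM KCl, 5 mM MgCl2, pH 7.5, with 1 mM ADP or ATP and test compound (e.g. 25 or 100 μM). Incubated 30 min at 37 °C in the dark. Excitation 290 nm; emission scanned 300–450 nm or read at 340 nm. Langmuir fit. Triplicate, three independent experiments.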
# DnaK-DnaJ [8] = molecular target: T3, DnaK-DnaJ; experiment: Fluorescence-quenching assay, binding of labeled DnaJ to DnaK; settings: not statistically significant (p = 0.07)
# [9] = DnaK 5 μM, 25 μM or 100 μM compound
smiles,measurement,setting,value
"CC(=O)O[C@H]1C[C@@H]2CC[C@@H]3[C@H](CC[C@@]4(C)[C@H]3C[C@H]([N+]3(C)CCCCC3)[C@@H]4OC(C)=O)[C@@]2(C)C[C@@H]1[N+]1(C)CCCCC1 [PaBr, pancuronium bromide]",Solubility,Solubility,weakly soluble
same,Inhibition of the DnaK-GrpE combination (ATPase),DnaK-GrpE [1],only inhibitors of the DnaK-GrpE combination
"CCCc1nc2c(C)cc(-c3nc4ccccc4n3C)cc2n1Cc1ccc(-c2ccccc2C(=O)O)cc1 [Tel, telmisartan]",Ability to block GrpE-stimulation of DnaK M89A,DnaK M89A,resistant
same,Competition with FAM-ATP for binding to DnaK,DnaK [2],interfered with binding
same,"Effect on FAM-ATP binding, fold",DnaK [2]; reduced nucleotide affinity,2 fold
same,Activity against DnaK-peptide substrate combination (ATPase),DnaK-peptide,little activity
same,Effect on physical interaction between DnaK and GrpE,DnaK-GrpE [3],no effect
same,Kd,GrpE,> 100 µM
same,Kd,DnaJ,> 100 µM
same,Inhibition of the DnaK-DnaJ combination (ATPase),DnaK-DnaJ [4],little activity
same,Inhibition of the DnaK-GrpE combination (ATPase),DnaK-GrpE [1],only inhibitors of the DnaK-GrpE combination
same,"Fold increase in Km of GrpE stimulation, wild type DnaK",DnaK-GrpE [1]; wild type DnaK,~ 1.5 fold
same,"Fold increase in Km of GrpE stimulation, DnaK D233A",DnaK D233A,~ 1.5 fold
same,Activity against DnaK alone (intrinsic ATPase),DnaK [5],little activity
same,Ability to block GrpE-stimulation of DnaK R56A,DnaK R56A,resistant
same,Effect on apparent affinity of DnaK for FITC-HLA,DnaK [6],no effect
"O=c1c(O)c(-c2cc(O)c(O)c(O)c2)oc2cc(O)cc(O)c12 [Myr, myricetin]",Inhibition of the DnaK-DnaJ combination (ATPase),DnaK-DnaJ [4],only inhibitors of the DnaK-DnaJ combination
"COc1cc(C(=O)NS(=O)(=O)c2ccccc2C)ccc1Cc1cn(C)c2ccc(NC(=O)OC3CCCC3)cc12 [Zaf, zafirlukast]",Kd,"DnaK [7]; Apparent affinity KD for ATP-bound DnaK, ATP-bound DnaK",> 100 µM
same,Kd,"DnaK [7]; Apparent affinity KD for DnaK in the presence of ADP, ADP 1 mM",52 ± 12 µM
same,Decrease of tryptophan fluorescence intensity at 342 nm,DnaK [7]; [9],~ 25%
same,Shift of tryptophan fluorescence peak,DnaK [7]; [9],~ 2 nm
same,Effect on Trp fluorescence in the ATP-bound states,"DnaK [7]; p = 0.06, result in words",no effect
same,Competition with FAM-ATP for binding to DnaK,DnaK [2],unable to compete
same,Activity against DnaK-peptide substrate combination (ATPase),DnaK-peptide,has activity
same,Inhibition of the DnaK-DnaJ combination (ATPase),DnaK-DnaJ [4],only inhibitors of the DnaK-DnaJ combination
same,IC50,DnaK-GrpE [1],> 200 µM
same,Inhibition of the DnaK-GrpE combination (ATPase),DnaK-GrpE [1],weak or no activity
same,Activity against DnaK alone (intrinsic ATPase),DnaK [5],weak or no activity
same,"Weakening of binding of DnaJ to DnaK, fold",DnaK-DnaJ [8],~ 1.8 fold and ~ 2 fold
same,Effect on apparent affinity of DnaK for FITC-HLA,DnaK [6],enhanced the apparent affinity
